Compound activity (PubChem)
The list is not random: actives were taken first. Their share in the collection is about 3%.
Glyco luc inh: blocks N-linked glycosylation in D54 reporter cells | AID 588692 | D54 ERlucT glycosylation luciferase reporter, 24 h; percent of 100 nM tunicamycin response | reporter increase, % at 12.5 µM | hit rate 0.23% among 360,000;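 active means mean luciferase reporter signal, scaled so untreated is 0 and the glycosylation-blocking control 100, at or above a set limit in every replicate; inconclusive means mean reaches the limit but not every replicate does; inactive means mean below the limit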;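 further: luciferase carries N-glycosylation sites so blocking glycosylation raises the light; 0% = median of neutral control wells and 100% = median of 100 nM tunicamycin wells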
T cruzi repl: blocks replication of Trypanosoma cruzi; T. cruzi beta-gal in NIH3T3, luminescence, 90 h; inhibition, % (test concentration not listed); hit rate 1.4% among 300,000;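 active means mean inhibition across valid replicates above about 55%, limit read from the data; inconclusive means mean below that limit but half or more replicates reach it; inactive means mean below it, under half of replicates reach it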;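 further: signal also drops with host cell toxicity which is not excluded here; 0% = plate median of DMSO wells and 100% = zero luminescence signal; higher percent means less beta-gal luminescence so fewer parasites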
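compound dosing = single 50 nL compound addition per well in DMSO | material = NIH/3T3 host cells with β-galactosidase reporter T. cruzi | input = 5,000 host fibroblasts per well | timing = ≥90 h infection period, 3 h prior cell attachment | read-out basis = percent inhibition of parasite-derived β-gal signal | detection = GalScreen β-gal luminescence, detergent lysis, 60 min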
HSF-1 act: increases HSF-1 driven luciferase reporter signal | AID 504408 | hit rate 1.7% among 300,000 | NIH3T3-HGL HSF-1 luciferase reporter, MG132, 8 h; 100% = twice DMSO control signal | activation, % at 9 µM;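 active means mean replicate activation of at least 50% with a set share of replicates each reaching 50%; inconclusive means only one of those two conditions met; inactive means mean below 50% and too few replicates reaching it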;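 further: 0% = median of the neutral control wells and 100% = twice that signal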
PvdQ acylase: P. aeruginosa PvdQ acylase inhibition; hit rate 0.063% among 340,000; purified PvdQ acylase, fluorescence plate reader; AID 488965; inhibition, % at 10 µM; in the data active means inhibition above about 30%, passing the limit was not always enough; inconclusive means no clear call, values can overlap the other calls;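 further: 0% = vehicle neutral wells and 100% = reference inhibitor wells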
CaV13 FRET inh: Primary screen for inhibitors of IQ motif and Ca2+-dependent inactivation inhibitor domain binding in CACNA1D, Förster resonance energy transfer in living cells, …; HEK cells, CFP/YFP FRET ICDI-IQ, plate reader, 10 min; percent FRET-ratio fall versus neutral wells; inhibition, % at 12.3 µM; hit rate 0.098% among 340,000;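 active means mean replicate inhibition of at least 30% and at least 1% of replicates passing that level; inconclusive means only one of the two criteria is met; inactive means neither criterion is met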;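 further: 0% = median of the neutral control wells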
PfHsp90 set2: inhibits growth of yeast expressing Plasmodium falciparum Hsp90; AID 504621; inhibition, % at 9.4 µM; S. cerevisiae expressing PfHsp90, BacTiter-Glo ATP, 48 h; yeast lacking PDR1 and PDR3 efflux regulators; hit rate 0.32% among 310,000;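 active means every replicate shows inhibition above about 80%, whatever the replicate mean, limit read from the data; inconclusive means mean inhibition reaches the set limit but some replicate falls short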;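 further: 0% = DMSO neutral controls and 100% = 20 µM radicicol positive controls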
An asterisk follows results filed as active; ? = inconclusive; / = no result given.

SMILES	Glyco luc inh	T cruzi repl	HSF-1 act	PvdQ acylase	CaV13 FRET inh	PfHsp90 set2
C[C@@H]1CN([C@H](C)CO)C(=O)c2c(c3ccccc3n2C)-c2ccccc2CO[C@H]1CN(C)S(=O)(=O)c1cn(C)cn1	0.1	/	/	/	-5.4	/
CCC(C)(C)n1nnnc1C(c1cccc(C#N)c1)N1CCN(c2cc(C)ccc2C)CC1 (centres undefined)	-8.3	61.0*	2.0	-14.5	/	3.5
CCN1CCCSC1=S	0.2	/	/	/	-4.7	/
CN(C)CCNc1ncnc2c1ncn2[C@H]1CN(Cc2cccs2)C[C@@H](CO)O1	-1.3	/	/	/	13.6	/
Cc1noc(/C=C/N(C)C)c1S(=O)(=O)N1CCCC(C(=O)N2CCCCC2)C1 (centres undefined)	1.0	11.6	-14.7	-2.8	-5.5	16.8
CC(C)C[C@H]1COc2c(Cl)cccc2S(=O)(=O)N1	/	/	/	/	-6.5	/
Cc1nnc(N/N=C\c2ccc(-c3ccccc3[N+](=O)[O-])o2)n1N	17.5	-11.0	79.7*	5.0	-5.1	-2.1
Cc1ccc(/C(N)=N/OC(=O)c2ccco2)cc1	-17.1	-13.1	55.4*	-7.2	-4.0	/
COC(=O)C1=C(C)N(Cc2ccc(C(F)(F)F)cc2)C(=NCc2ccc(OC)cc2)NC1c1ccccc1C(F)(F)F (centres undefined)	/	/	/	/	-3.7	/
O=c1[nH]cnc2scc(-c3ccc(-c4ccccc4)cc3)c12	-7.2	-17.6	58.0*	1.5	-5.2	/
O=C(C(=O)N1CCC(CNS(=O)(=O)c2ccc(F)cc2)CC1)c1cccs1	/	/	/	/	-8.0	/
CC(=O)Nc1ccc(NC(=O)c2cc([N+](=O)[O-])cc([N+](=O)[O-])c2)cc1	5.6	55.4*	-3.8	-11.3	-9.0	21.7
COc1ccccc1C(=O)N1CCN(C(=O)[C@@H](Cc2ccccc2)NC(=O)[C@H]2O[C@@H](n3ccc(N)nc3=O)[C@H](O)[C@@H]2O)CC1	/	/	/	/	-2.7	/
CN1CCN(CCCNC(=O)c2ccc(/C=C3\Sc4ccccc4N(Cc4ccc(F)cc4)C3=O)cc2)CC1	-7.8	?	2.5	-17.2	-13.7	10.4
CN(C)CCCN(C(=O)c1ccc(N2C(=O)CCC2=O)cc1)c1nc2c(F)cccc2s1	0.3	57.1*	32.3	-0.4	-4.1	-22.0
Cc1ccccc1NC(=O)C(=Cc1ccc(C(=O)O)cc1)C(=O)Nc1ccccc1C	1.5	-49.2	146.1*	-6.7	-6.6	17.6
CCOc1ccc(-c2cn3ccccc3n2)cc1[N+](=O)[O-]	-0.9	-5.9	55.4*	-9.0	-4.6	11.0
Cc1cc(N2CCN(C(=O)c3ccco3)CC2)n2ncnc2n1	-0.3	-2.9	0.2	-13.6	-3.3	-16.2
Cc1nc(Sc2ccc(Br)cc2)c(C#N)c(C)c1[N+](=O)[O-]	6.6	42.3	128.4*	15.1	-4.6	-2.0
CCNC(=S)NNC(=O)c1ccccn1	10.6	-10.4	6.7	-6.3	-5.4	-5.5
COc1cc(CN2CCCCC2)ccc1OCc1ccccc1	-3.9	82.1*	16.6	-5.5	-1.4	0.1
COC(=O)C[C@H]1CC[C@H](NC(=O)c2ccc(F)cc2)[C@@H](CO)O1	/	/	/	/	-4.7	/
CC(=NNC(=S)N1CC2CCC(CC2)C1)c1ccncn1	-12.4	/	/	4.8	-6.5	111.4*
Clc1ccc(-c2nnc(-c3ccccc3)o2)c(Cl)c1	-16.0	-7.8	22.6	-2.2	/	-37.2
NC(N)=N/N=C/c1ccc(OCc2ccccc2Cl)cc1	-12.8	68.7*	23.0	1.3	-8.9	27.7
SMILES	Glyco luc inh	T cruzi repl	HSF-1 act	PvdQ acylase	CaV13 FRET inh	PfHsp90 set2
O=C(Nc1nc(-c2cccs2)cs1)c1ccco1	4.5	34.6	37.1	11.2	9.2	-1.3
N#Cc1c(N2CCCC(O)C2)nc(N)c2c(N)nc3c(c12)CC(=O)N3C12CC3CC(CC(C3)C1)C2 (centres undefined)	40.6*	-0.9	11.4	-13.4	-5.9	-14.1
Cc1ccc(S(=O)(=O)NCCSCc2ccccc2)cc1	-1.0	-5.6	28.1	8.6	-4.9	13.4
CC(C)(C)n1nc(-c2ccc(F)cc2)c2c(N)ncnc21	-13.7	57.3*	-35.1	-7.0	/	35.6
O=C(Nc1ccc(C(=O)N2CCCCC2)cc1)C1CC1	0.8	/	/	-14.1	-9.8	-4.0
CCN1C(=O)c2cccc3c(S(=O)(=O)Nc4ccccc4OC)ccc1c23	24.5	7.6	59.4*	-20.2	-1.5	18.0
Cc1ccc(Oc2cccc3c2S(=O)(=O)N([C@H](C)c2ccccc2)C[C@@H](COCc2ccccc2)O3)cc1	/	/	/	/	-9.1	/
Cc1ccc(N(C)c2nc(N)nc(N)c2N=O)cc1	/	/	/	/	-50.0	/
Nc1[nH]c(C(=O)c2ccccc2)c(-c2cccc(C(F)(F)F)c2)c1C(=O)c1c[nH]c2ccccc12	/	/	/	/	-15.8	/
CCCCN(CCCC)C(=O)c1cc(Cl)ccc1[N+](=O)[O-]	-1.2	-17.5	0.5	11.4	-2.1	-4.6
CCN(CC)S(=O)(=O)c1cccc(NC(=O)c2cncc(Br)c2)c1	-2.5	12.8	-2.3	-12.8	-1.3	0.4
O=C1C=CC(=O)N1c1cccc(-c2ccccc2)c1	2.0	-14.5	47.5	-8.4	-18.1	106.8*
Cc1cc(Cl)ccc1NC(=S)Nc1ccccn1	-2.0	-27.1	55.5*	-3.8	-2.0	10.0
COc1ccc(/C=N/NC(=O)c2sccc2OCc2ccc(F)cc2)cc1OC	38.0*	21.2	1.4	-8.8	-5.3	-4.3
COc1cc(NC(=O)c2ccc([N+](=O)[O-])o2)ccc1NC(=O)c1cccs1	13.8	85.6*	126.8*	-7.2	0.0	-50.4
c1ccc(Oc2cccc(CN3CCCCC3)c2)cc1	-0.9	37.8	2.9	-5.6	-2.7	3.6
COC(=O)N1C[C@H](Oc2cccc3ccccc23)[C@H]2C[C@@H]1c1ccccc1O2	/	/	/	/	-4.4	/
Cc1cccc(NC(=S)Nc2ccccn2)c1	0.8	-20.7	58.5*	8.9	-4.6	-1.2
COc1ccc(OC)c(-c2cc(C(=O)Nc3cccc(Cl)c3)no2)c1	0.0	55.2*	-6.5	-1.6	-6.2	-10.7
Cc1cc2c(cc1C)-n1nnnc1C(N(C)CCc1ccccc1)C(=O)N2 (centres undefined)	/	/	/	/	-6.7	/
CCOC(=O)CCCN(c1[nH]c(C)c(C)c1C#N)S(=O)(=O)c1ccc(C)cc1	-2.4	/	/	/	-3.8	/
COc1cc(/C=N/NC(=O)c2ccc([N+](=O)[O-])cc2Cl)cc(Br)c1O	4.4	0.4	45.9	-10.6	-5.7	12.7
NC(=O)CC(NC(=O)Cc1ccc(Cl)cc1)c1ccc(NC2CCCC2)c([N+](=O)[O-])c1 (centres undefined)	49.0*	-6.3	3.8	-16.4	-4.6	7.0
Cc1cccc(C)c1N1CCN(c2ccc3nnc(C(F)(F)F)n3n2)CC1	4.2	17.8	129.3*	-3.4	-1.2	/
COc1ccccc1C(=O)N1CCN(C(=O)[C@H](CCc2ccccc2)NC(=O)[C@H]2O[C@@H](n3cnc4c(N)ncnc43)[C@H](O)[C@@H]2O)CC1	/	/	/	/	-1.7	/
